Activity calls are given as the source filed them. The calls are words filed in the database; no cut-off is given here.
What was measured:
[1] = target: T1, Fe(3+)-pyochelin receptor (Pseudomonas aeruginosa (strain ATCC 15692 / PAO1 / 1C / PRS 101 / LMG12228), UniProt P42512); experiment: Displacement of Pch-55Fe(III) from Pseudomonas aeruginosa PAD07 FptA after 1 hr in presence of CCCP
T1 sequence (P42512 whole entry): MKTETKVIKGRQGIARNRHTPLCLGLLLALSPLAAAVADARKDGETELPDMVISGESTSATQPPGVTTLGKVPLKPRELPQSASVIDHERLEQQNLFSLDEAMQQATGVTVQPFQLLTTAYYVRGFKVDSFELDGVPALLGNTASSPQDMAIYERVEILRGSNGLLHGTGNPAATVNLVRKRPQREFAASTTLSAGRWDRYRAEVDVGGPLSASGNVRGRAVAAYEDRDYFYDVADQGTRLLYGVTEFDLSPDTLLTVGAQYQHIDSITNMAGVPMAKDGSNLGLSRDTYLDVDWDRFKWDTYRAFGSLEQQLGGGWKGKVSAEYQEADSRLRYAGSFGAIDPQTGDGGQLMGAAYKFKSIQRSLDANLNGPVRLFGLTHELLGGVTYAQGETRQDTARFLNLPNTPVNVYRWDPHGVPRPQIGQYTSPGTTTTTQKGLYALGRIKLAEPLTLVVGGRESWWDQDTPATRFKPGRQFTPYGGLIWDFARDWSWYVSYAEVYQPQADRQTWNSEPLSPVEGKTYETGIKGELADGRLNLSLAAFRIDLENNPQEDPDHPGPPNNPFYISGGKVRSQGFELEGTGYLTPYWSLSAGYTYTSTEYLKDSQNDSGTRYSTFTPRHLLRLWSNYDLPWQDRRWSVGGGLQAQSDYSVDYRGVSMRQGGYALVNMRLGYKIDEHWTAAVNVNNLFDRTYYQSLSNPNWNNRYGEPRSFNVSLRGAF
Procedure, shortened: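 PAD07 P. aeruginosa (mutant lacking pyochelin and pyoverdine), OD600 0.3, held 1 h at 0 °C in 50 mM Tris–HCl pH 8.0 with 200 µM CCCP to block uptake. Tracer 1 nM Pch-55Fe(III) competed by the Fe(III)-loaded compounds over […] range. Inhibition constant (Ki) derived from the competition.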

[2] = tested on: Pseudomonas aeruginosa; experiment: Induction of iron uptake in Pseudomonas aeruginosa PAD07 at 100 nM; type: functional, organism-based
Procedure, shortened: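 PAD07 P. aeruginosa cells lacking endogenous siderophores, OD600 1, incubated at 37 °C with 100 nM of the 55Fe(III)-loaded compound. Aliquots taken at several times were centrifuged, and cell-pellet 55Fe was measured as iron transported. Repeated with the protonophore CCCP at 0 °C to check TonB-dependent uptake versus passive diffusion.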

SMILES	Ki [1]	Ki ([1]; read-out: Ki) [nM]	Activity [2]
CN1[C@@H]([C@H]2CSC(c3ccccc3O)=N2)SC[C@H]1C(=O)O	–	2.2	Active
COc1ccc(F)cc1-c1nc(C2SC[C@@H](C(=O)O)N2C)cs1 (mixture of isomers)	–	1440	inactive
COc1ccc(N)cc1-c1nc(C2SC[C@@H](C(=O)O)N2C)cs1 (mixture of isomers)	–	460	inactive
COc1ccccc1-c1nc(C2SC[C@@H](C(=O)O)N2C)cs1 (mixture of isomers)	Not Active	–	inactive

The next lines start with results.

Ki [1]	Ki ([1]; read-out: Ki) [nM]	SMILES	Activity [2]
Not Active	–	COc1cc(O)ccc1-c1nc(C2SC[C@@H](C(=O)O)N2C)cs1 (mixture of isomers)	inactive
Not Active	–	CN1C(c2csc(-c3cc(N)ccc3O)n2)SC[C@H]1C(=O)O (mixture of isomers)	inactive
–	11.3	CN1C(c2csc(-c3ccc(N)cc3O)n2)SC[C@H]1C(=O)O (mixture of isomers)	Active
–	6.5	CN1C(c2csc(-c3ccc(O)cc3O)n2)SC[C@H]1C(=O)O (mixture of isomers)	Active
–	9.8	CN1[C@@H](c2csc(-c3ccccc3O)n2)SC[C@H]1C(=O)O	Active

Source: ChEMBL document CHEMBL3098095, “Synthesis and biological properties of thiazole-analogues of pyochelin, a siderophore of Pseudomonas aeruginosa” (Bioorg Med Chem Lett, 2014)
